# LMPTP inh = LMPTP phosphatase inhibitors, primary screen, biochemical, fluorescence intensity, uHTS. recombinant LMPTP-A, OMFP fluorogenic substrate. inhibition, % at 20 µM. actives 0.22% (n = 360,000);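 active means compounds that cut the enzyme signal by at least half of the control window in the single-dose screen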;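 further: plate controls were DMSO wells with enzyme plus substrate for no effect and substrate without enzyme for full effect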
# Target sequence (P24666 whole entry, looked up): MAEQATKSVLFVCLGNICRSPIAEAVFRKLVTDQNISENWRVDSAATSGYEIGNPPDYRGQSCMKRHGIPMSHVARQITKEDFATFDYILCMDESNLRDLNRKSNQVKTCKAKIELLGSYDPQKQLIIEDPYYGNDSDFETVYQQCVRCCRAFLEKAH
#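 Buffer or medium: Bis-Tris pH 6.0, DTT, detergent; Assay system: LMPTP-A enzyme; Quantity: 0.625 nM enzyme; Detection: endpoint fluorescence intensity; Times: 50 min dark incubation at room temperature; Controls: substrate-only low control, DMSO enzyme-plus-substrate high control; Doses: single 20 µM dose; Read-out: percent inhibition versus substrate-only and uninhibited controls; Reagent: 400 µM OMFP.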
# STEP inh = STEP phosphatase inhibitors, primary screen, biochemical, fluorescence intensity, uHTS; Tyrosine-protein phosphatase non-receptor type 5 (Homo sapiens), P54829; recombinant STEP, OMFP fluorogenic substrate; inhibition, % at 20 µM; actives 0.25% (n = 360,000); AID 588621, 2011;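 active means inhibition at 20 µM, scaled per plate between control wells, above about 37%, limit read from the data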;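 further: 0% = DMSO with enzyme and substrate and 100% = substrate only without enzyme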
#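 System: STEP phosphatase, cell-free reaction; Buffer or medium: Bis-Tris pH 6.0 buffer with DTT, detergent; Incubation: 20 min at room temperature, dark; Measured by: fluorescence, 480/540 nm.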
# DNMT1 inh = human DNMT1 methyltransferase inhibitors, primary screen, biochemical, molecular beacon, fluorescence, HinP1I cleavage, uHTS | actives 0.83% (n = 360,000) | inhibition (reported as % activation of signal), % at 10 µM | DNA (cytosine-5)-methyltransferase 1 (Homo sapiens), P26358; in the data active means inhibition above about 50%
# SUMO1 PPI mod = modulators of SUMO1 protein-protein interactions, primary screen, biochemical, uHTS. SUMO1 binding to a labelled peptide, TR-FRET, 1 h. AID 602429, 2012. actives 0.33% (n = 360,000). inhibition, % at 20 µM; in the data active means inhibition above about 37%
# Target sequence (P63165 whole entry, looked up): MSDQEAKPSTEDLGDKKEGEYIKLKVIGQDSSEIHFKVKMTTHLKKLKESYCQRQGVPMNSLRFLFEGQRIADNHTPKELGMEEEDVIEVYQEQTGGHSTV
# Scp-1 inhibitor = Scp-1 phosphatase inhibitors, primary screen, biochemical, colorimetric, uHTS; Carboxy-terminal domain RNA polymerase II polypeptide A small phosphatase 1 (Homo …; Recombinant Scp1, phosphopeptide, malachite green phosphate absorbance; inhibition, % at 20 µM; actives 0.88% (n = 340,000); AID 493091, 2011;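 active means inhibition above about 50% at 20 µM, limit read from the data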;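 further: plate controls were DMSO wells with enzyme for no effect and wells lacking enzyme for full effect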
# Target sequence (Q9GZU7 76-261 limits assumed): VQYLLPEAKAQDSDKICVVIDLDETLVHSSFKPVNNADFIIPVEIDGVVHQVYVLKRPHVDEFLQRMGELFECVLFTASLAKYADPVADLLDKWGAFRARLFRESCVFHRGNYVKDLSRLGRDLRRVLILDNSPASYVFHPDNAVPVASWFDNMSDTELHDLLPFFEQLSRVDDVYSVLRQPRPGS
#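 Material: truncated SCP-1 phosphatase (76-261aa) / Buffer or medium: 50 mM Tris acetate pH 5.5, 0.005% Tween-20, 10 mM MgCl2 / Compound dosing: one concentration, 20 µM, with 1.0% DMSO / Incubation: 45 min room-temperature reaction, 5 min colour, 30 min stabiliser / Detection: colorimetric free-phosphate detection, absorbance 630 nm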
# NadD block = inhibitors of S. aureus NadD, primary screen, biochemical, colorimetric, uHTS; inhibition, % at 20 µM; purified NadD enzyme, colorimetric absorbance read-out; actives 0.78% (n = 360,000); in the data active means inhibition above about 26%
# Scp-1 conf = Scp-1 phosphatase inhibitors, retest, confirmation, biochemical, colorimetric, single concentration. inhibition, % at 20 µM. actives 61% (n = 2,500). shares compounds with Scp-1 inhibitor. recombinant SCP-1 catalytic domain, phosphate release, malachite green absorbance;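 further: plate controls were DMSO with enzyme for no effect and buffer wells lacking enzyme for full effect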
# Scp-1 MG ctr = colorimetric readout interference by compounds, confirmation, artefact control for Scp-1 inhibitor project, biochemical, single concentration; shares compounds with Scp-1 inhibitor; Colorimetric interference counterscreen, malachite green absorbance 630 nm; apparent inhibition (interference), % at 20 µM; 2,500 tested, under 10 active;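 further: compounds added after enzyme reaction finished so only phosphate colour detection is probed; plate controls were DMSO wells with completed Scp-1 reaction for no effect and substrate wells lacking enzyme for full effect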
# Scp-1 Tm shift = Scp-1 binding by thermal shift, confirmation, orthogonal assay for Scp-1 inhibitor project, biophysical, differential scanning fluorimetry. thermal shift relative to vanadate control, % at 40 µM. Recombinant SCP1, Sypro Orange thermal shift Tm. actives 25% (n = 1,500). shares compounds with Scp-1 inhibitor;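 active means substances whose mean melting-temperature shift, as a percentage of the reference inhibitor's shift, reaches about 5.3%, limit read from the data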;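 further: 0% = Tm of DMSO wells and 100% = Tm with sodium orthovanadate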
# * = called active by the depositor; x = no result given. Most compounds without a hit are left out; they make up all but 2.3% or so of the library.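 How the source made its calls, unless noted: active means inhibition of at least 30% at 20 µM; inactive means the rest.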
SMILES,LMPTP inh,STEP inh,DNMT1 inh,SUMO1 PPI mod,Scp-1 inhibitor,NadD block,Scp-1 conf,Scp-1 MG ctr,others
O=C(Cc1ccc([N+](=O)[O-])cc1)N1N=C(C2CC2)CC1(O)C(F)(F)F (centres undefined),-1,2,-1,-9,-10,0,x,x,
COc1cc(/C=C2\C(=N)N3N=C(S(C)(=O)=O)SC3=NC2=O)ccc1OS(=O)(=O)c1ccc(C)cc1,1,3,-1,14,69*,17,75*,-16,Scp-1 Tm shift=12*
O=C1CCCC2=C1C(c1ccc(O)c(O)c1)Nc1ccc3ccccc3c12 (centres undefined),4,2,-8,-16,-4,9,x,x,
CCOCCCN1CC(C(=O)NCCc2ccccc2)CC1=O (centres undefined),0,0,2,0,-3,5,-14,-16,
N/C(=N\OC(=O)c1ccc(Br)cc1)c1cccc([N+](=O)[O-])c1,0,2,10,-21,65*,-2,62*,-19,Scp-1 Tm shift=1
CCOc1ccc(C(=O)Nc2ncccc2Cl)cc1,0,-6,3,-5,-7,2,x,x,
C/C(=N\NC(=O)c1cccc([N+](=O)[O-])c1)c1ccco1,0,0,-2,-23,-4,-6,x,x,
CCN(CC)C(=O)c1ccc(/C=C/c2c[nH]c3ccccc23)[n+](C)c1,4,-8,30,-47,8,1,x,x,
Cc1cc(C)cc(C(=O)NCC(=O)N2CCC(C(N)=O)CC2)c1,-2,2,-1,2,-2,-2,x,x,
O=C(N/N=C/c1ccncc1)c1ccc(NC(=O)c2cccc(Cl)c2)cc1,10,31,-11,5,68*,6,35*,-16,Scp-1 Tm shift=15*
COc1cn(-c2ccccc2)nc1C(=O)NCc1ccc(C)cc1,-1,-2,-1,8,-15,-10,x,x,
CC12CCC(C[N+](C)(C)C1)C2(C)C (centres undefined),-1,0,1,-3,86*,12,96*,-5,Scp-1 Tm shift=-5
Cc1ccc2nc3c(cc(C(=O)NCc4ccco4)c(=N)n3Cc3ccco3)c(=O)n2c1,11,5,36,-14,69*,19,8,-5,
O=C(O)c1ccc(CNc2ccccc2C(=O)O)cc1,0,6,39,8,53*,3,54*,-4,Scp-1 Tm shift=-9
CS(=O)(=O)Nc1ccc(C(=O)Nc2ccccc2-c2ccccc2)cc1,-1,-2,8,3,-5,2,x,x,
C/C(=N\NS(=O)(=O)c1ccc(C)c([N+](=O)[O-])c1)c1cc2ccccc2o1,1,0,5,-2,4,2,x,x,
CC12CCC(C(=O)N(CC3CO3)C1=O)C2(C)C (centres undefined),-1,-1,0,-2,-15,-1,x,x,
COc1ccc(NC(=O)CCNS(=O)(=O)c2cc(Br)ccc2Br)cc1S(N)(=O)=O,2,2,-2,1,2,5,-23,-19,
